In ChEMBL document CHEMBL1137277, “Synthesis of highly substituted dibenzo[b,f]azocines and their evaluation as protein kinase inhibitors” (Bioorg Med Chem Lett, 2006):
Calls of active or inactive are those of the source. The rule behind the calls is not given here.

Assays:
[1] = target: Protein kinase C (PKC) (Homo sapiens) (UniProt O94806+P41743+P17252+P05129+Q05655+P05771+Q05513+Q02156+P24723+Q15139+Q04759); test: Inhibition of PKC-mediated phosphorylation of neurogranin at 100 uM; type: protein assay
Procedure, shortened: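 PKC (0.33 µg/ml), neurogranin (20 µM), compound 100 µM in 20 mM Tris pH 7.5, 10 mM MgCl2, 0.1 mg/ml BSA, 250 µM EGTA, 400 µM CaCl2 plus lipid activator (phosphatidylserine, […], CaCl2); 1 h equilibration. DMSO and no-kinase controls; duplicate means.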

[2] = target: T1, cAMP-dependent protein kinase (PKA) (Homo sapiens, UniProt P22694+P17612+P22612); test: Inhibition of PKA-mediated phosphorylation of kemptide at 100 uM; type: protein assay
Procedure, shortened: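 PKA (41 µg/ml) with kemptide (10 µM) and compound at 100 µM in 40 mM Tris pH 7.5, 20 mM MgCl2, 0.1 mg/ml BSA; equilibrated 1 h. ATP added (1 µM); after 10 min, remaining ATP read by Kinase-Glo Plus luminescence. DMSO and no-kinase controls; means of two replicates.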

[3] = target: T1, cAMP-dependent protein kinase (PKA); test: Inhibition of PKA-mediated phosphorylation of kemptide

| Activity [1] | Activity [2] | IC50 [3] [µM] | Structure (SMILES) |
| --- | --- | --- | --- |
| inactive | inactive |  | CCc1cccc2c1CNc1c(cccc1CCc1ccccc1)/C=C\2COc1cccc(F)c1 |
| inactive | inactive |  | CCc1cccc2c1CNc1c(cccc1CCc1ccccc1)/C=C\2COc1cccc([N+](=O)[O-])c1 |
| inactive | inactive |  | CCc1cccc2c1CNc1c(cccc1CCc1ccccc1)/C=C\2COc1ccc(C(=O)OC)cc1 |
| inactive | inactive |  | CCc1cccc2c1CNc1c(cccc1CCc1ccccc1)/C=C\2COc1ccc(F)cc1 |
| inactive | inactive |  | CCc1cccc2c1CNc1c(cccc1CCc1ccccc1)/C=C\2COc1cccc(Cl)c1 |
| inactive | inactive |  | CCc1cccc2c1CNc1c(cccc1CCc1ccccc1)/C=C\2COc1ccccc1Cl |
| inactive | inactive |  | CCc1cccc2c1CNc1c(cccc1CCc1ccccc1)/C=C\2COc1cccc(OC)c1 |
| inactive | inactive |  | CCc1cccc2c1CNc1c(cccc1CCc1ccccc1)/C=C\2COc1cccc(C(=O)OC)c1 |
| inactive | inactive |  | CCc1cccc2c1CNc1c(cccc1CCc1ccccc1)/C=C\2COc1cccc(C(F)(F)F)c1 |
| inactive | inactive |  | CCc1cccc2c1CNc1c(cccc1CCc1ccccc1)/C=C\2COc1ccccc1[N+](=O)[O-] |
| inactive |  | 122 | CCc1cccc2c1CNc1c(cccc1CCc1ccccc1)/C=C\2COc1ccccc1NC(C)=O |
| inactive | inactive |  | CCc1cccc2c1CNc1c(cccc1CCc1ccccc1)/C=C\2COc1ccc(OC)cc1 |
| inactive | inactive |  | CCc1cccc2c1CNc1c(cccc1CCc1ccccc1)/C=C\2COc1ccccc1F |
| inactive | inactive |  | CCc1cccc2c1CNc1c(cccc1CCc1ccccc1)/C=C\2COc1ccccc1C(F)(F)F |
| inactive | inactive |  | CCc1cccc2c1CNc1c(cccc1CCc1ccccc1)/C=C\2COc1ccccc1OC |
| inactive | inactive |  | CCc1cccc2c1CNc1c(cccc1CCc1ccccc1)/C=C\2COc1ccc([N+](=O)[O-])cc1 |
| inactive | inactive |  | CCc1cccc2c1CNc1c(cccc1CCc1ccccc1)/C=C\2COc1ccccc1 |
| inactive | inactive |  | CCc1cccc2c1CNc1c(cccc1CCc1ccccc1)/C=C\2COc1ccccc1C(=O)OC |
| inactive | inactive |  | CCc1cccc2c1CNc1c(cccc1CCc1ccccc1)/C=C\2COc1ccc(Cl)cc1 |
